Rows were chosen to be rich in hits. Some 3.3% of all compounds tested hit in one or more screens of this group.
ROMK mod: modulates human ROMK potassium channel activity; P48048; Tet-inducible ROMK, thallium flux fluorescence; actives lie on both sides; B-score at 10 µM; actives 2% (n = 130,000); AID 1918;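 active = signal ratio slope over the read window, or its plate-corrected B-score, at least 3 SD from the plate mean, either direction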;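 also: B-score of the F/F0 ratio slope over 7 to 12 s after thallium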
PMI activator: increases human mannose-6-phosphate isomerase activity; P34949; purified human PMI, coupled resazurin fluorescence, 20 min; hits give high values; 1 = vehicle control, 0 substrate-free wells; activation factor at 20 µM; actives 0.005% (n = 190,000);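 active = activation factor of 2 or more at 20 µM, relative to plate controls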
PMI act hi M6P: PMI (human) activation, high substrate; P34949; coupled PMI enzyme assay, resazurin fluorescence, 20 min; hits give high values; 1 = untreated enzyme, 0 = substrate-free blank; activation factor at 20 µM; actives 0.34% (n = 190,000); AID 1216;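 active = activation factor of 2 or more at 20 µM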
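Technique: Diaphorase-driven resazurin-to-resorufin fluorescence, excitation 544, emission 590 nm | Assay system: Human PMI in coupled enzyme assay | Times: Enzyme reaction with compound 20 min at room temperature | Medium: HEPES-buffered pH 7.4 with magnesium and detergent | Reagent: Mannose-6-phosphate 1.0 mM (near-saturating) plus 0.22 mM NADP+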
KCC2 mod: modulators of human KCC2 chloride dependent transport. Q9H2X9. KCC2 cells, thallium flux FluoZin-2 fluorescence. B-score of Tl+ flux slope (higher = more flux/activation; lower = inhibition) at 10 µM. actives 2.2% (n = 190,000). AID 1456;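 active = thallium flux slope and its plate-corrected score both differing from the plate sample mean at a set confidence after two filtering rounds, in either direction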;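 also: slope of fluorescence scaled to starting intensity during 10 to 20 s after thallium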
ABCB1 inh: inhibitors of human ABCB1 transporter, ABCG2 counter-screen; P08183; CCRF-Adr cells, JC-1 efflux, flow cytometry; inhibition, % at 6.6 µM; actives 0.067% (n = 190,000); AID 1326; in the data active = inhibition above about 40%;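 also: 0% = vehicle and 100% = reference inhibitor; higher value means more JC-1 retained so stronger ABCB1 efflux block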
ABCG2 inh: blocks JC-1 efflux by human ABCG2 transporter. Q9UNQ0. IgMXP3 cells, flow cytometry. inhibition, % at 6.6 µM. actives 0.1% (n = 190,000);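 active = inhibition above 80%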;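 also: 0% = DMSO and 100% = nicardipine control wells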
Target sequence (Q9UNQ0 whole entry, looked up): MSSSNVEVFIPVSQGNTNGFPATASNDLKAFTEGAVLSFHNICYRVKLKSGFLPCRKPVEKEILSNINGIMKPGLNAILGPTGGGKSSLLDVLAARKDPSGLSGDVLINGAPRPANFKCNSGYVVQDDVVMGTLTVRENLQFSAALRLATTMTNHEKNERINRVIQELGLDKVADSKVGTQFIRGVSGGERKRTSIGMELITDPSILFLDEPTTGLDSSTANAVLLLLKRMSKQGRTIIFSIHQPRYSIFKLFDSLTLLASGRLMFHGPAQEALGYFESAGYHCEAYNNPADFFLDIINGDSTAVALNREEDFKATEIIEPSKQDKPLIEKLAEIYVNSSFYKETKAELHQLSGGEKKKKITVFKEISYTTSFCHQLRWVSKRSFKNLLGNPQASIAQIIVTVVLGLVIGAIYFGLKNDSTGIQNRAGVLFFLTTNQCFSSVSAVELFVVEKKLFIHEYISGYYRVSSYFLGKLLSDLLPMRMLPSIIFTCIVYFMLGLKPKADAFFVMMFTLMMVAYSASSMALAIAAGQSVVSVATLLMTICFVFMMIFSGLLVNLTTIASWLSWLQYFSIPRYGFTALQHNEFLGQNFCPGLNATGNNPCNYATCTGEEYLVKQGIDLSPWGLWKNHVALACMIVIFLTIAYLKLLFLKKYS
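test system = two drug-resistant human cell lines, ABCG2 and ABCB1 | amount = 3 million cells/mL final, two lines in 1:1 ratio | reagent = JC-1 transporter substrate | doses = one concentration, 6.6 µM final | incubation = 10 min at 25 °C | signal = flow cytometric JC-1 green MFI at 530 nm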
* marks the source's active call; other numbers are inactive results; / = no result shown.

SMILES | ROMK mod | PMI activator | PMI act hi M6P | KCC2 mod | ABCB1 inh | ABCG2 inh
Cc1ccc(C(NC(=O)N2CCCC2)C(Cl)Cl)cc1F (centres undefined) | -0.709 | 1.7 | 2* | -0.786 | 0.5 | 2.4
Cc1cc(O)c(/C=N/Nc2ccc(Cl)cc2)c(=O)o1 | 0.745 | 1.3 | 2.1* | -0.0361 | -0.5 | 2.6
Cc1ccc(NC(=O)c2cccs2)cc1 | / | 1 | 0.9 | -0.0345 | 1.1 | 62.9
O=C(O)c1cccc(N/N=C/c2ccc(-c3ccccc3)cc2)c1 | 1.9 | 1.7 | 2.7* | -1.6 | -1.8 | -6.7
Cc1c(C)n(CC(O)CN2CCCCCC2)c2ccccc12 (centres undefined) | -2.06* | 1 | 1 | 0.943 | 0.4 | 0.9
Cn1c(N2CCCC2)nc2c1c(=O)n(Cc1ccc(F)cc1)c(=O)n2C | -1.66 | 1.1 | 1.1 | -1.2 | 0.7 | 2.5
CCCc1nc2ccccc2n1Cc1ccccc1OC | / | 0.9 | 1 | / | 0.1 | 0.3
O=C(NC(=S)N1CCc2ccccc21)c1ccccc1 | / | 1 | 1 | 51.4* | -2.4 | -17.1
CC(C)(C)NC(=O)C(=O)NNC(=O)COc1ccc(Br)cc1 | 1.77 | 0.9 | 1 | 20.2* | 0.3 | 9.5
COc1ccc(/C=C2\SC(=O)NC2=S)cc1OC | / | 0.8 | 1 | 11.7* | -1.6 | -9.1
O=c1cc(CN2CCc3ccccc32)nc2sccn12 | 0.889 | 1.5 | 1.8 | 0.168 | -2.4 | -3.7
C/C(=N\NC(=S)Nc1ccccc1C)C1Cc2ccccc2C(=O)O1 (centres undefined) | / | / | / | 2.63 | / | /
Clc1ccc(CO/N=C2\CCCc3nonc32)c(Cl)c1 | -0.364 | 0.9 | 0.9 | 0.12 | 1.5 | 17.2
CCCn1nnc2c(=O)oc3ccccc3c21 | -0.00952 | 1 | 1 | -2.8 | 0.9 | 14.4
CCc1ccc(-n2cccc2/C=C2/C(=N)N3C(=NC2=O)SN=C3S(C)(=O)=O)cc1 | 0.16 | 1.1 | 1 | -5.45* | -0.4 | -1.5
CSc1nncc(/C(C)=N\Nc2cccc(C)c2)n1 | 0.458 | 1.5 | 2.4* | 0.257 | 0.3 | 0.7
CC1=C(C(=O)N2CCOCC2)C(c2ccc(OC(F)F)cc2)NC(=S)N1c1ccccc1 (centres undefined) | -0.00283 | 1.1 | 1.1 | 1.4 | -1.1 | -4.7
CN(C)CCN1C(=O)c2oc3ccccc3c(=O)c2C1c1ccccc1 (centres undefined) | / | 1.1 | 0.9 | / | / | /
O=C(NNc1ncc(C(F)(F)F)cc1Cl)c1c(Cl)cccc1Cl | / | 0.8 | 0.8 | 3.76* | 1.2 | 6.3
Cc1nn(-c2ccccc2)c(Cl)c1/C=C(\CC(=O)O)c1nc2ccccc2s1 | 1.3 | 1 | 1 | -2.99* | 0.0 | 1.8
CCOC(=O)C1CCCN(c2c(NCCN(CC)c3ccccc3)c(=O)c2=O)C1 (centres undefined) | / | 0.8 | 0.9 | 0.461 | 0.5 | 2.5
C[C@@H]1NC(=O)c2cc([N+](=O)[O-])cc(I)c2OCC[C@@H](C(=O)NC(CC(=O)O)C(N)=O)NC(=O)[C@H](CC(N)=O)NC1=O (some centres undefined) | -0.00161 | 1.2 | 1.2 | 0.112 | 0.7 | 2.8
Cc1oc(-c2ccccc2F)nc1CSCC(=O)NCc1ccc2c(c1)OCO2 | / | 1 | 1 | -0.675 | 0.7 | 2.2
Cc1onc(-c2ccc(Cl)cc2Cl)c1-c1csc(N/N=C/c2ccccc2Cl)n1 | / | / | / | 2.64 | / | /
Cc1nc(CCNC(=O)c2cccs2)cs1 | 0.59 | 1.2 | 1.1 | 0.421 | 0.3 | 0.6
SMILES | ROMK mod | PMI activator | PMI act hi M6P | KCC2 mod | ABCB1 inh | ABCG2 inh
CSC(=S)N/N=C/c1ccc(N(C)C)cc1 | 2.67* | 1.2 | 1.2 | 60.6* | -0.8 | -1.3
C=CC(C)(C)c1cc2cc3ccoc3cc2oc1=O | 0.0255 | 1 | 1 | 1.23 | 1.3 | 17.1
Cc1ccc(C2=C(c3ccc([N+](=O)[O-])cc3)C(=O)OC2)cc1C | -0.889 | 1 | 1 | -1.87 | 0.7 | 6.8
CCC1(C)CC2(CCCN(CCC(=O)c3ccccc3)C2)CCO1 (centres undefined) | -0.0209 | 1.2 | 1.1 | -0.0359 | 1.4 | 3.3
CC(C)(C)OC(=O)N[C@@H](Cc1c[nH]c2ccccc12)c1nnc(SCC(N)=O)o1 | / | 0.9 | 0.9 | -3.62 | 0.3 | 3.0
CC(C)CC(NC(=O)C(CO)NC(=O)C1CCC(=O)N1)C(N)=O (centres undefined) | 0.837 | 1.1 | 1.1 | 0.0303 | -0.2 | 0.3
COc1ccc(C)cc1NC(=O)C(=O)NNC(=O)c1ccco1 | / | 0.8 | 0.8 | 21* | -0.6 | -1.7
O=C(CSc1nc2ccccc2c(=O)n1Cc1ccco1)NCc1ccccc1 | -0.531 | / | / | 3.98* | / | /
C/C(=N/Nc1ccc(C)cc1)C1(C)N(O)C(C)(C)C(c2ccco2)=[N+]1[O-] (centres undefined) | 0.0825 | 1.9 | 2.7* | 0.0623 | -0.5 | -0.6
Cc1c(Cl)cccc1NC(=O)C(=O)NNC(=O)c1ccccc1F | 10.4* | 1.1 | 1 | 88.5* | 0.7 | 6.6
Nc1c(C(=O)C2CC2)sc2nc(-c3ccccc3)cc(C(F)(F)F)c12 | / | 1.5 | 2* | -0.547 | 13.5 | 28.6
CN(Cc1ccccc1)c1ncc(C=O)s1 | 0.0271 | 1 | 1 | -1.52 | 3.4 | 9.4
Cc1ccc(C(=O)Nc2ccc(Cc3ccncc3)cc2)cc1[N+](=O)[O-] | -1.25 | 1 | 1 | -1.66 | 0.1 | 2.2
O=C(NC(=S)NCC1CCCO1)c1cccs1 (centres undefined) | 1.04 | 1 | 1 | 2.5 | -1.1 | -7.0
CCCCCC/C(C)=C1/SC(=S)NC1=O | / | 0.8 | 0.9 | 53.4* | -0.3 | -0.7
COc1cc(/C=C2\SC(=S)NC2=O)ccc1OS(=O)(=O)c1ccccc1 | -2.26 | 0.7 | 0.8 | 80.2* | -2.6 | -7.1
CC1CCC2(CC1)NC(=S)N(c1ccccc1)N2 (centres undefined) | 0.519 | 1.9 | 2.2* | 0.681 | 0.1 | 0.2
Cc1cc(-c2n[nH]c(=S)n2/N=C/c2ccc(Br)s2)n[nH]1 | / | 0.9 | 1 | 10.3* | -0.8 | -3.7
CCOC(=O)C(=O)NNc1ccccc1C | -0.037 | 1.5 | 2.2* | 0.774 | / | 1.2
OCC1(Cc2ccccc2)CCCN(Cc2ccn[nH]2)C1 (centres undefined) | 0.635 | 0.9 | 1 | -0.449 | 0.5 | 2.3
COc1ccccc1NC(=O)CN1CCN(CC(=O)Nc2ccc(Cl)c(C(F)(F)F)c2)CC1 | -2.46* | 1.3 | 1.7 | / | 0.3 | 1.7
CCC(=O)Oc1ccc(NC(=O)c2ccco2)cc1 | -0.178 | 0.9 | 0.6 | 0.244 | 0.3 | 1.0
O=C(NC(=O)c1cccc(Cl)c1)OC[C@@H]1CCCN2CCCCC12 (some centres undefined) | / | 0.9 | 0.9 | 0.291 | -0.1 | -0.1
CCN1C(=O)C2(Nc3ccccc3-c3nc4ccccc4n32)c2cc(OC)ccc21 (centres undefined) | -1.24 | 1.1 | 1 | / | 53.5* | 15.9
Clc1ccc(N/N=C/c2cccnc2)cc1 | / | 1.6 | 2.4* | -0.737 | -0.3 | 63.7

Assay outcomes: PubChem, several laboratories
